Measured values reported in ChEMBL document CHEMBL3576788, “Dual-Mode HDAC Prodrug for Covalent Modification and Subsequent Inhibitor Release” (J Med Chem, 2015).
Positions count from the first letter of the chain named. Active and inactive are the calls of the source. The rule behind the calls is not given here.

Experiments:
[1] = tested on: T1, Histone deacetylase 8 (Homo sapiens), Q9BY41 [C153A]; assay: Binding affinity to human HDAC8 C153A mutant assessed as loss of activity at 2 to 10 uM by Fluor-de-Lys activity assay
T1 sequence (whole entry): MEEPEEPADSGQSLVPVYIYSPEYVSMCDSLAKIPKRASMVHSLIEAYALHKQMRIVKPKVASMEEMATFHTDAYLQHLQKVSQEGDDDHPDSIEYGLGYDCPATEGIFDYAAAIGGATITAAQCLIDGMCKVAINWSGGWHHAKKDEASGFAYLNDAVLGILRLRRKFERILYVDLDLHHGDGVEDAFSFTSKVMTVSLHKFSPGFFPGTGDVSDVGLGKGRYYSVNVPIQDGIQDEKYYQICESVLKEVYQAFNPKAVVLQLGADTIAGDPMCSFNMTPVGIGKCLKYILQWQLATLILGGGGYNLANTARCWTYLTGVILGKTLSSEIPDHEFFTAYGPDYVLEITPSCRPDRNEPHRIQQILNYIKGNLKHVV
Method in brief: (§1)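 Same as the wild-type method, but using the C153A HDAC8 mutant at 2 μM to start the reaction. Zn2+-reconstituted enzyme; 150 μM Fluor-de-Lys substrate with inhibitor at 30 °C, pH 8.0. Time-point aliquots quenched with trypsin/TSA. Product/substrate fluorescence ratio (ex 340, em 450/380 nm) gives progress curves.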

[2] = target: T2, Histone deacetylase 8 (Homo sapiens) (UniProt Q9BY41); assay: Binding affinity to human wild type HDAC8 assessed as loss of activity at 2 to 10 uM by Fluor-de-Lys activity assay
T2 sequence (whole entry): T1 sequence (whole entry) with A153C

[3] = Prodrug activation assessed as GSH reactivity in HEPES buffer at pH 7.4 by LC-MS analysis
Method in brief: (§2)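 Compound incubated with GSH (2 mM, 2 equiv) in 50 mM HEPES, pH 7.4, for 2 h at 37 °C. Products resolved by analytical HPLC, with peak identities assigned by LC-MS from retention times.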

[4] = target: Histone deacetylase 1 (Homo sapiens, UniProt Q13547); assay: Inhibition of human recombinant HDAC1 using MAZ1600 as fluorogenic substrate measured every 5 mins by optimized homogenous fluorescence based assay
Histone deacetylase 1, sequence (Q13547 whole entry): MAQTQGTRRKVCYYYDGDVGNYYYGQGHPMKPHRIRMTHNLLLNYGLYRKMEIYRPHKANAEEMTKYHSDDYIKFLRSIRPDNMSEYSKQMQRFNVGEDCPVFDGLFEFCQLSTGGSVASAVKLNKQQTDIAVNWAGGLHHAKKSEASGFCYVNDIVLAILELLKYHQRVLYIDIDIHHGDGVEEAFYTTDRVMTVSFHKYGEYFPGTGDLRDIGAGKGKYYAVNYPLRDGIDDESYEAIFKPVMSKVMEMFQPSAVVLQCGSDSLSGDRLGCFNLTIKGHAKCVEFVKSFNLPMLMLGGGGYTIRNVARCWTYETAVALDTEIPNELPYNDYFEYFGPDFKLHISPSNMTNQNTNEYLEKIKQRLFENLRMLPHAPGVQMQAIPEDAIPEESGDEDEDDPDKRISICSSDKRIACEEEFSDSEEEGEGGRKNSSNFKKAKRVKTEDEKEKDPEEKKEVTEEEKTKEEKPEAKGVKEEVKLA

[5] = target: Histone deacetylase 2 (Homo sapiens, UniProt Q92769); assay: Inhibition of human recombinant HDAC2 using MAZ1600 as fluorogenic substrate measured every 5 mins by optimized homogenous fluorescence based assay
Histone deacetylase 2, sequence (Q92769 whole entry): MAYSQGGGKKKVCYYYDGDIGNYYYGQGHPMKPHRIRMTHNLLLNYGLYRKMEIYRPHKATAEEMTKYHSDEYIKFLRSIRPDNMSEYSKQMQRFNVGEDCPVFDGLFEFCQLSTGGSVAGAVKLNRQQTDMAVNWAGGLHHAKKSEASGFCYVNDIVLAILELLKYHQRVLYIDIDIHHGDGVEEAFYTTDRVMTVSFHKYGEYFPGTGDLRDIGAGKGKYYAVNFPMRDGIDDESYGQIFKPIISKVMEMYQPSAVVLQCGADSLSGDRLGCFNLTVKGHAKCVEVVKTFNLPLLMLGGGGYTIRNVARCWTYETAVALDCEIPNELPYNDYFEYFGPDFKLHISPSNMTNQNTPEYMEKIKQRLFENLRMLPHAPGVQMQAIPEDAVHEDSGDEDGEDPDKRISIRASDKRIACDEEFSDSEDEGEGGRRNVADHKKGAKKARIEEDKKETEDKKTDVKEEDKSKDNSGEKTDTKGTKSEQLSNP

[6] = target: Histone deacetylase 3 (Homo sapiens, UniProt O15379); assay: Inhibition of human recombinant HDAC3 using MAZ1600 as fluorogenic substrate measured every 5 mins by optimized homogenous fluorescence based assay
Histone deacetylase 3, sequence (O15379 whole entry): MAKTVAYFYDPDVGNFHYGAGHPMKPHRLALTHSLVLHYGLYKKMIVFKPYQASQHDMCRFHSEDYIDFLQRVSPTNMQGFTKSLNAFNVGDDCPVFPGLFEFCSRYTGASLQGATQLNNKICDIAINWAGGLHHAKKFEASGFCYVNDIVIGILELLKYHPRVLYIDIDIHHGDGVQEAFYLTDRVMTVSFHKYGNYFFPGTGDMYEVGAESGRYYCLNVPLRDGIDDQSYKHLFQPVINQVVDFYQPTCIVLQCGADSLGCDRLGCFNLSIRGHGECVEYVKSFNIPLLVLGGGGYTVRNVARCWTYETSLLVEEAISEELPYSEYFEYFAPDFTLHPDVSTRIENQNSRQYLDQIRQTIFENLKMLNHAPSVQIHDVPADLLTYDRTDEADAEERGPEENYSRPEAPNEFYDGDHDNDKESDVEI

[7] = target: T3, Protein deacetylase HDAC6 (Homo sapiens, UniProt Q9UBN7); assay: Inhibition of human recombinant HDAC6 using MAZ1600 as fluorogenic substrate measured every 5 mins by optimized homogenous fluorescence based assay
T3 sequence (Q9UBN7 whole entry): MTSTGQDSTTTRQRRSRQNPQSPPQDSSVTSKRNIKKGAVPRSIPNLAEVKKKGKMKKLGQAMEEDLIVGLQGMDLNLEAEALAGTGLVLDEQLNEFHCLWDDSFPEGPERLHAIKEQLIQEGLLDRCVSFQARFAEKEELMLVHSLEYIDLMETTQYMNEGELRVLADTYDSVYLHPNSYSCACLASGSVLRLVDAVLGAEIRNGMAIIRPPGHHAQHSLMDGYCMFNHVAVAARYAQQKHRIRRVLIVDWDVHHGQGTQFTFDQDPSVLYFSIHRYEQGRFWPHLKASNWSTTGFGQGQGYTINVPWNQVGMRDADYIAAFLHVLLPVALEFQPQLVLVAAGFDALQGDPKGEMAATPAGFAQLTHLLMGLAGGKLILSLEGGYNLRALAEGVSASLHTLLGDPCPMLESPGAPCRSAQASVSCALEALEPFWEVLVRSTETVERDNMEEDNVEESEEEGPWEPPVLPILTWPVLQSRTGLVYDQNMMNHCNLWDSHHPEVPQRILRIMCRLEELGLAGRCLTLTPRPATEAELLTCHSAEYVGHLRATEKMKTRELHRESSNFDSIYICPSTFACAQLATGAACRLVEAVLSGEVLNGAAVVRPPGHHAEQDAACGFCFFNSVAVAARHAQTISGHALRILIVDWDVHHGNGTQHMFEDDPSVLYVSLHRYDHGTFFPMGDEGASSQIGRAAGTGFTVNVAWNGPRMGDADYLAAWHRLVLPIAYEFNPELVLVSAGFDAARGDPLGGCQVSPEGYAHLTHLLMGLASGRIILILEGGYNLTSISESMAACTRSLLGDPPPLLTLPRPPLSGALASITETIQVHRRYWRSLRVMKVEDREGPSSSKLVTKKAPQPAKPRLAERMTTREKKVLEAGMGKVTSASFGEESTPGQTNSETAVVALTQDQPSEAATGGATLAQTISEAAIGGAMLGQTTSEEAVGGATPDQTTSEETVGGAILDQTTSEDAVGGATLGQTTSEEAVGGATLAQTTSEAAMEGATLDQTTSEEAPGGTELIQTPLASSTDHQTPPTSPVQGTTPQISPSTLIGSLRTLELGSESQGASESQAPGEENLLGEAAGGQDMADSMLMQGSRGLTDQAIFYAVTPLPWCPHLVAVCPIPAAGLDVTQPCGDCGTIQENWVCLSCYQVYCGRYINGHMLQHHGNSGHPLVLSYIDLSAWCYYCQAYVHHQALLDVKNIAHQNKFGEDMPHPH

[8] = target: T4, Histone deacetylase 8 (Homo sapiens, UniProt Q9BY41); assay: Inhibition of human recombinant HDAC8 using MAZ1675 as fluorogenic substrate measured every 5 mins by optimized homogenous fluorescence based assay
T4 sequence (Q9BY41 whole entry): T1 sequence (whole entry) with A153C

[9] = tested on: HH; assay: Cytotoxicity against human HH cells assessed as cell proliferation at 50 uM after 70 hrs by MTS assay; assay type: functional, cell-based
Method in brief: (§3)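 HH and Jurkat cells in RPMI 1640 + 10% FBS, seeded at 20 000 cells/well. Exposed directly to compound (0.5–128 μM) for 70 h. MTS reagent added for 4 h at 37 °C, absorbance at 490 nm. Each concentration run in triplicate, 2–3 trials.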

[10] = tested on: Jurkat; assay: Cytotoxicity against human Jurkat cells assessed as cell proliferation at 50 uM after 70 hrs by MTS assay; assay type: functional, cell-based; method in brief: as §3
[11] = Cytotoxicity against mouse NIH/3T3 cells assessed as cell proliferation at 50 uM after 70 hrs by MTS assay; assay type: cell-based; details: nih3t3, 70 h
Method in brief: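 NIH/3T3 cells in DMEM + 10% FBS, seeded at 5000 cells/well and allowed to attach for 16 h at 37 °C, 5% CO2. Then exposed to compound for 70 h. MTS reagent added for 2 h, absorbance at 490 nm. Triplicate wells, 2–3 trials.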

[12] = Retention time of the compound in HEPES buffer treated with SAHA-TAP at pH 7.4 by LC-MS analysis in presence of GSH; assay type: physicochemical; method in brief: as §2
[13] = Stability in human plasma assessed as compound remaining after 2 hrs by HPLC analysis; assay type: ADME, cell-free; details: read-out: Stability
Method in brief: (§4)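 Pooled normal human plasma pre-warmed 2 min at 37 °C, spiked from a 5.0 mM DMSO stock, run in duplicate. Aliquots taken at 0–120 min, quenched with ACN, centrifuged and filtered. Analysed by reverse-phase C18 HPLC; percent parent is peak area relative to the 0 min sample.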

[14] = tested on: Jurkat; assay: Effect on alpha-actin level in human Jurkat cells at 6 to 20 uM after 4 hrs by Western blot analysis; assay type: ADME, cell-based
Method in brief: (§5)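 Log-phase HH or Jurkat cells at 70% confluence treated 4 h, harvested, lysed in RIPA with protease inhibitors. Protein normalised by BCA, run on 10% SDS-PAGE and blotted to PVDF. Probed with anti-actin–HRP (plus acetylated-tubulin and tubulin antibodies) and detected by chemiluminescence.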

[15] = tested on: HH; assay: Effect on alpha-actin level in human HH cells at 6 to 20 uM after 4 hrs by Western blot analysis; assay type: ADME, cell-based; method in brief: as §5
[16] = Retention time of the compound in HEPES buffer at pH 7.4 by LC-MS analysis in presence of GSH; assay type: physicochemical; method in brief: as §2
[17] = Aqueous stability in 50 mM HEPES buffer at pH 7.4 by HPLC chromatogram; assay type: physicochemical
Method in brief: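 Compound in 50 mM HEPES, pH 7.4, analysed by analytical HPLC right after preparation and again after 24 h at 37 °C, with no thiol present. Stability is read from the parent peak.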

[18] = target: Albumin (Bos taurus, UniProt P02769); assay: Stability of the compound assessed as bovine serum albumin-mediated drug degradation measured as compound remaining after 2 hrs by biochemical assay; assay type: ADME; details: cattle, read-out: Stability
Albumin, sequence (P02769 whole entry): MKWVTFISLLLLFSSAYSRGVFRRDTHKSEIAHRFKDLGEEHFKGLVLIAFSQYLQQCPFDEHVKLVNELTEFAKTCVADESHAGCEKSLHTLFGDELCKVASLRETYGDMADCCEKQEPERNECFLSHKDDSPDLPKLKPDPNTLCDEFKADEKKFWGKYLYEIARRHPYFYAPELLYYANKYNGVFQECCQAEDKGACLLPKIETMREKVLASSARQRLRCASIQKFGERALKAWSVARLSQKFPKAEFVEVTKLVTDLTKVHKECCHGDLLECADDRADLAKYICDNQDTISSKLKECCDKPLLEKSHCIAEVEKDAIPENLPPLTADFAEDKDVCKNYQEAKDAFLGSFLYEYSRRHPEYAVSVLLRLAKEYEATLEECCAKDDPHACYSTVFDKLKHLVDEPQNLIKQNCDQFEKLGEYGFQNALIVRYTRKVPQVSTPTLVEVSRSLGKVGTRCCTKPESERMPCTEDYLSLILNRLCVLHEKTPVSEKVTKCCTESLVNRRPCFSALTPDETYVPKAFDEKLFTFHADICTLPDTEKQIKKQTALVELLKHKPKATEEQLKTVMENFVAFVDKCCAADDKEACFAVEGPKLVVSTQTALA

[19] = Stability of the compound assessed as trypsin (unknown origin)-mediated drug degradation measured as compound remaining after 2 hrs by biochemical assay; assay type: ADME; details: human, read-out: Stability
[20] = target: T2, Histone deacetylase 8 (Homo sapiens); assay: Binding affinity to human wild type HDAC8 assessed as retention time for protein fragment after 60 mins of treatment in presence of trypsin (reference value: 84.5 mins)
Method in brief: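 Recombinant human WT HDAC8 (1.7 μM) incubated with 12 equiv compound (20 μM) for 60 min at 37 °C. Protein isolated by SDS-PAGE, reduced (DTT, 56 °C) and alkylated (iodoacetamide), trypsin-digested overnight at 37 °C. Peptides separated on C18 with a 5–60% ACN gradient and detected by LC-MS/MS.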

[21] = target: T2, Histone deacetylase 8 (Homo sapiens); assay: Binding affinity to human wild type HDAC8 assessed as loss of activity measured with in 0.5 hrs by Fluor-de-Lys activity assay
[22] = target: T2, Histone deacetylase 8 (Homo sapiens); assay: (§6) Reversible-time dependent inhibition of human wild type HDAC8 by Fluor-de-Lys activity assay; details: TDE = time-dependent effect
[23] = target: T4, Histone deacetylase 8; assay: as §6; details: read-out: Ki(app)
[24] = tested on: T1, Histone deacetylase 8 (Homo sapiens), Q9BY41 [C153A]; assay: Time-dependent inhibition of human HDAC8 C153A mutant by Fluor-de-Lys activity assay; method in brief: as §1
[25] = Stability in human plasma assessed as compound remaining after 1 hr by HPLC analysis; assay type: ADME, cell-free; details: read-out: Stability; method in brief: as §4
[26] = tested on: HH; assay: Cytotoxicity against human HH cells assessed as cell proliferation after 70 hrs by MTS assay; assay type: functional, cell-based
[27] = tested on: Jurkat; assay: Cytotoxicity against human Jurkat cells assessed as cell proliferation after 70 hrs by MTS assay; assay type: functional, cell-based
[28] = Cytotoxicity against mouse NIH/3T3 cells assessed as cell proliferation after 70 hrs by MTS assay; assay type: ADME, cell-based; details: NIH3T3, 70 h
[29] = target: T5, Histone deacetylase (Homo sapiens) (UniProt Q13547+O15379+Q9UBN7+Q92769+Q9UQL6+Q8WUI4+Q9BY41+Q96DB2+P56524+Q9UKV0+Q969S8); details: HH, 6 to 20 uM
[30] = target: T5, Histone deacetylase (Homo sapiens); details: Jurkat, 6 to 20 uM
[31] = target: T2, Histone deacetylase 8 (Homo sapiens)

In the case of `O=C(CCCCCCC(=O)Nc1ccccc1)NOCc1ccccc1`, the inhibition [1] is reported as “inactive”, the inhibition [2] is reported as “inactive” and the Activity [3] is reported as “Not Active”. The IC50 [4] was over 10 µM, the IC50 [5] was over 10 µM and the IC50 [6] was over 10 µM. The IC50 [7] was over 10 µM, the IC50 [8] was over 10 µM and the inhibition [9] was “inactive”. The inhibition [10] was “inactive” and the Activity [11] was “Non-toxic”.

In the case of `C=C1C(=O)C(C)=C(C)C(=O)C1(C)SC[C@H](NC(=O)CC[C@H](N)C(=O)O)C(=O)NCC(=O)O` (stereo partly drawn), the Retention_time [12] is reported as 10.5 min.

Work on `O=C(CCCCCCC(=O)Nc1ccccc1)NO` [VORINOSTAT] yielded a Retention_time [12] of 10.7 min and a remaining at 2 h [13] of 55%.

For `CC1=C(C)C(=O)C(CONC(=O)CCCCCCC(=O)Nc2ccccc2)=C(C)C1=O`, the Activity [14] was “Non-toxic”, the Activity [15] was “Non-toxic” and the Retention_time [16] was 14.7 min. It also gave a Stability [17] of over 97%, an IC50 [4] of 0.371 µM and an IC50 [5] of 0.255 µM. It also gave an IC50 [6] of 0.149 µM, an IC50 [7] of 0.023 µM and an IC50 [8] of 3.84 µM. For the same compound, the remaining at 2 h [18] was over 95%, the remaining at 2 h [19] was over 95% and the Retention time [20] was 88.5 min. For the same compound, the inhibition [21] was “Active”, the inhibition [22] was “tde” and the Ki [23] was 7 µM. For the same compound, the TDI [24] was “inactive”, the remaining at 1 h [25] was 72% and the remaining at 2 h [13] was 52%. For the same compound, the EC50 [26] was 3.38 µM, the EC50 [27] was 6.05 µM and the EC50 [28] was 9.37 µM. The inhibition [29] was “Active”, the inhibition [30] was “Active” and the K1/2 [31] was 8 µM.
